Our source for the IC50 values is publication PMC9118414 (ACS Omega, 2022).

Holding throughout (assay): Acute cytotoxicity, sulforhodamine B
Common to all, as to assay type: cell-based

The subject of test [1] is A549 nonsmall cell lung carcinoma. The note with it: Homo sapiens, A549, 72 h, read-out: IC50 on cell viability, A549.
The subject of test [2] is PC3 prostate adenocarcinoma. The settings on record: Homo sapiens, 72 h, read-out: IC50 on cell viability, PC3.
Test [3] deals with HL60 promyelocytic leukemia. The settings on record: Homo sapiens, HL-60, 72 h, read-out: IC50 on cell viability, HL60.
The subject of test [4] is HEK293 human embryonic kidney cells. The note with it: HEK293, 72 h, read-out: IC50 on cell viability, HEK293.
Test [5] relates to peripheral blood mononuclear cells (PBMC). The settings on record: Homo sapiens, 72 h, read-out: IC50 on cell viability, PBMC. The method, boiled down: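 PBMC were collected from healthy volunteers and kept in RPMI 1640 with 10% FBS and antibiotics at 37 °C, 5% CO2. 1.0 × 10^5 cells were exposed to various test-compound concentrations for 72 h. Viability read by sulforhodamine B assay. IC50 derived by curve fitting; values are means of three independent experiments.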

`COc1cccc2c1C(=O)c1c(O)c3c(c(O)c1C2=O)C[C@@](O)(C(=O)CO)C[C@@H]3O[C@H]1C[C@H](N)[C@H](O)[C@H](C)O1` [Doxorubicin]: the IC50 in test [1] amounted to 1800 ± 900 nM; in test [2], 2700 ± 1300 nM; in test [3] it was 70 ± 40 nM; in test [4], 4800 ± 2000 nM; in test [5] it was 5200 ± 1800 nM.
